The source of these data is ChEMBL document CHEMBL1139431, “Synthesis of both enantiomers of hydroxypipecolic acid derivatives equivalent to 5-azapyranuronic acids and evaluation of their inhibitory activities against glycosidases” (Bioorg Med Chem, 2008).

The structures appear in SMILES notation.

Experiment [1] is filed under the species Bos taurus. Put plainly: Inhibition of bovine liver beta-glucuronidase at 1000 uM. The procedure, abridged:
(§1)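 Enzyme from bovine liver, run at pH 5.0. A p-nitrophenyl glycoside substrate (2 mM) is used in a 1 mL reaction with an appropriate amount of enzyme. Termination is by 2 mL of 400 mM Na₂CO₃, with spectrophotometric detection of liberated p-nitrophenol at 400 nm.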

Experiment [2] concerns Escherichia coli. Nature of the experiment: Inhibition of Escherichia coli beta-glucuronidase at 1000 uM. The procedure, abridged: (§2)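 E. coli β-glucuronidase assayed at pH 6.8 in a 1 mL mixture containing 2 mM p-nitrophenyl glycoside substrate and an appropriate amount of enzyme. The reaction is stopped with 2 mL of 400 mM Na₂CO₃, and released p-nitrophenol is read at 400 nm.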

Experiment [3] is described as follows: Inhibition of bovine kidney beta-N-acetylglucosaminidase at 1000 uM. Particulars: Bos taurus. In kind it is functional. The procedure, abridged: (§3)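 β-N-Acetylglucosaminidase from bovine kidney, pH 4.5. The substrate is a p-nitrophenyl glycoside at 2 mM, with an appropriate amount of enzyme in a 1 mL mixture. The reaction is quenched with 2 mL of 400 mM Na₂CO₃, and p-nitrophenol is measured at 400 nm.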

The target of experiment [4] is T1, Alpha-N-acetylgalactosaminidase (Gallus gallus) (UniProt Q90744).
T1 sequence (whole entry): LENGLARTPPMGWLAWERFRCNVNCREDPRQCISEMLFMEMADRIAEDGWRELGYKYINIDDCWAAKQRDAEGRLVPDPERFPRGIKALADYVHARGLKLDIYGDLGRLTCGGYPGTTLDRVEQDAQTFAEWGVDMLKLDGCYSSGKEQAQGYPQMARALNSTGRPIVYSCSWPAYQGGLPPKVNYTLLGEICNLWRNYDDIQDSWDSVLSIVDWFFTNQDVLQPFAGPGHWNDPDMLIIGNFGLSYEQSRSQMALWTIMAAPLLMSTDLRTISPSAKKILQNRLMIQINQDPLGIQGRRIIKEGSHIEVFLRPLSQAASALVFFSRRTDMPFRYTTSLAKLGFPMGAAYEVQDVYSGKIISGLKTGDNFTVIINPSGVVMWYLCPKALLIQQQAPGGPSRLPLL
Nature of the experiment: Inhibition of chicken liver alpha-N-acetylgalactosaminidase at 1000 uM. A digest of the protocol: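 Chicken liver α-N-acetylgalactosaminidase at pH 4.0. The reaction (1 mL) holds 2 mM p-nitrophenyl glycoside and an appropriate amount of enzyme. It is stopped by 2 mL of 400 mM Na₂CO₃, and p-nitrophenol release is quantified at 400 nm.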

Experiment [5] deals with Beta-hexosaminidase (Homo sapiens). Put plainly: Inhibition of human Placental beta-N-acetylglucosaminidase at 1000 uM.
Experiment [6] is described as follows: Inhibition of bovine kidney beta-N-acetylglucosaminidase. More on the design: species or system Bos taurus. The procedure, abridged: as §3
Experiment [7] deals with Beta-hexosaminidase (Homo sapiens). Nature of the experiment: Inhibition of human Placental beta-N-acetylglucosaminidase.
A short description of experiment [8]: Inhibition of bovine liver beta-glucuronidase. The arrangement: species or system Bos taurus. The procedure, abridged:
as §1

A short description of experiment [9]: Inhibition of Escherichia coli beta-glucuronidase. The procedure, abridged: as §2

Take `O=C(O)[C@H]1NCC=C[C@H]1O`: the inhibition in experiment [1] is 8.6%; in [2], 3.3%; in [4], 0.2%; in experiment [5] it was 17%. Further, the inhibition at 1000 µM in experiment [3] was found to be 7.3%.

`O=C(O)[C@@H]1NC[C@H](O)[C@@H](O)[C@@H]1O`: the inhibition was found to be 15.8% in experiment [1], 4.2% in experiment [2], 3.4% in [4] and 5.4% in experiment [5]. The compound also returned an inhibition at 1000 µM in experiment [3] of 4.4%.

As to `O=C(O)[C@@H]1NCCC[C@@H]1O`, the inhibition in experiment [1] was 15%; in experiment [2], 23%; in experiment [4] it was 3.2%; in experiment [5], 46%. In experiment [3], this compound showed an inhibition at 1000 µM of 47%.

With `O=C(O)[C@H]1NCC=C[C@@H]1O`, the inhibition was 19% in experiment [1], 2% in experiment [2], 25% in [4] and 60% in [5]. Also, the inhibition at 1000 µM in experiment [3] was found to be 58%. Moreover, the IC50 was 720 µM in experiment [6] and 750 µM in experiment [7].

For `O=C(O)[C@H]1NC[C@@H](O)[C@H](O)[C@@H]1O`, the inhibition in experiment [1] was 20%; in experiment [2], 1.1%; in [4] it was 11%; in experiment [5], 42%. In experiment [3], this compound came in with an inhibition at 1000 µM of 17%.

With `O=C(O)[C@@H]1NCC=C[C@@H]1O`, the inhibition was 10% in experiment [1], 0.9% in experiment [2], 1.3% in experiment [4] and 14% in experiment [5]. In addition, 1000 µM produced 0.8% inhibition in [3].

As to `O=C(O)[C@@H]1NC[C@@H](O)[C@H](O)[C@@H]1O`, the inhibition in [1] is 7.1%; in experiment [2], 6.3%; in experiment [4], 10%; in experiment [5], 0.8%. The same compound came in with an inhibition at 1000 µM in experiment [3] of 0.5%.

Consider `O=C(O)[C@H]1NC[C@@H](O)[C@H](O)[C@H]1O`, for which the inhibition in [1] came out at 17.5%; in experiment [2], 2.6%; in experiment [4], 4.2%; in experiment [5], 6.3%. In [3], this compound came in with an inhibition at 1000 µM of 4.8%.

With `O=C(O)[C@@H]1NCCC[C@H]1O`, the inhibition in [1] came to 0.62%; in experiment [2], 20%; in [4], 1.3%; in experiment [5], 25%. In experiment [3], at 1000 µM the inhibition was 32%.

As for `O=C(O)[C@H]1NC[C@H](O)[C@@H](O)[C@@H]1O`, the inhibition in experiment [1] came to 95%; in experiment [2] it was 72%; in experiment [4], 0.2%; in experiment [5] it was 43%. The same compound returned an inhibition at 1000 µM in [3] of 13%. Moreover, the IC50 in experiment [8] stood at 70 µM; in [9], 215 µM. In experiment [9], this compound had a Ki of 400 µM.

Turning to `O=C(O)[C@H]1NC[C@H](O)[C@@H](O)[C@H]1O`, the inhibition in experiment [1] was found to be 87%; in [2], 21%; in experiment [4], 31%; in [5], 2.6%. Also, in [3], testing at 1000 µM gave an inhibition of 1.9%. In experiment [8], this compound showed an IC50 of 86 µM.

For the compound `O=C(O)[C@@H]1NCC=C[C@H]1O`, the inhibition was determined as 0.2% in [1], 0.9% in [2], 3.2% in experiment [4] and 14% in [5]. The compound also came in with an inhibition at 1000 µM in experiment [3] of 15%.

On to `O=C(O)[C@H]1NC[C@@H](O)[C@@H](O)[C@@H]1O`, for which the inhibition in experiment [1] is 14%; in experiment [2], 1%; in experiment [4], 3.8%; in experiment [5] it was 28%. The compound also had an inhibition at 1000 µM in [3] of 0.5%.

Take `O=C(O)[C@@H]1NC[C@H](O)[C@H](O)[C@H]1O`: the inhibition in experiment [1] amounted to 12%; in experiment [2] it was 2.6%; in experiment [4], 4.4%; in experiment [5] it was 39%. The inhibition at 1000 µM in experiment [3] worked out at 18%.

For `O=C(O)[C@H]1NCCC[C@H]1O`, the inhibition was 0.18% in [1], 24% in experiment [2], 2.5% in experiment [4] and 30% in experiment [5]. This compound gave an inhibition at 1000 µM in experiment [3] of 20%.

As to `O=C(O)[C@H]1NC[C@H](O)[C@H](O)[C@@H]1O`, the inhibition turned out to be 2.1% in [1], 0.6% in experiment [2], 4.5% in experiment [4] and 26% in experiment [5]. At 1000 µM the inhibition in [3] was 14%.

As to `O=C(O)[C@@H]1NC[C@H](O)[C@@H](O)[C@H]1O`, the inhibition in experiment [1] worked out at 6.8%; in experiment [2], 5.2%; in experiment [4] it was 4%; in experiment [5], 42%. The inhibition at 1000 µM in [3] was 27%.

Consider `O=C(O)[C@@H]1NC[C@@H](O)[C@H](O)[C@H]1O`, for which the inhibition in experiment [1] is 2.7%; in experiment [2] it was 5.4%; in [4], 1.3%; in experiment [5] it was 50%. This compound also returned an inhibition at 1000 µM in [3] of 11%.

Take `O=C(O)[C@H]1NCCC[C@@H]1O`: the inhibition was determined as 0.89% in experiment [1], 31% in experiment [2], 5.2% in experiment [4] and 36% in experiment [5]. The compound further showed an inhibition at 1000 µM in experiment [3] of 38%.

For the compound `O=C(O)[C@@H]1NC[C@@H](O)[C@@H](O)[C@H]1O`, the inhibition in experiment [1] amounted to 3.1%; in [2], 1.3%; in [4] it was 8.2%; in experiment [5] it was 26%. In addition, in experiment [3], the inhibition at 1000 µM turned out to be 10%.

For the compound `O=C(O)[C@@H]1NC[C@@H](O)[C@@H](O)[C@@H]1O`, the inhibition in experiment [1] was 9.4%; in experiment [2] it was 1.2%; in experiment [4], 7.2%; in experiment [5] it was 2.1%. In experiment [3], this compound came in with an inhibition at 1000 µM of 1.7%.

Regarding `O=C(O)[C@H]1NC[C@H](O)[C@H](O)[C@H]1O`, the inhibition worked out at 8.8% in [1], 2.3% in [2], 21% in [4] and 7.6% in [5]. In [3], at 1000 µM the inhibition was 5.5%.
